# Legend:
# T47D [1] = assay: Antiproliferative activity against human T47D cells after 48 hrs by SRB assay; assay type: functional, cell-based
# Procedure, shortened: (§1)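 Cells grown in RPMI-1640 with 5% heat-inactivated FCS, 1 mmol L-1 L-glutamine and 50 µg/mL gentamicin at 37 °C, 5% CO2. Seeded at 1000–2000 cells/well, 24 h later exposed 48 h to 5, 12, 25 and 50 µmol L-1. Fixed with 10% TCA 1 h at 4 °C, stained with 0.4% SRB, dye dissolved in Tris-HCl, OD 564 nm. IC50 from Boltzmann sigmoidal nonlinear regression.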
# Aromatase = target: T1, Aromatase (Homo sapiens, UniProt P11511); assay: Inhibition of aromatase activity in human T47D cells after 24 hrs; assay type: cell-based; conditions: for inhibition (INH): human, 24 h
# T1 sequence (P11511 whole entry): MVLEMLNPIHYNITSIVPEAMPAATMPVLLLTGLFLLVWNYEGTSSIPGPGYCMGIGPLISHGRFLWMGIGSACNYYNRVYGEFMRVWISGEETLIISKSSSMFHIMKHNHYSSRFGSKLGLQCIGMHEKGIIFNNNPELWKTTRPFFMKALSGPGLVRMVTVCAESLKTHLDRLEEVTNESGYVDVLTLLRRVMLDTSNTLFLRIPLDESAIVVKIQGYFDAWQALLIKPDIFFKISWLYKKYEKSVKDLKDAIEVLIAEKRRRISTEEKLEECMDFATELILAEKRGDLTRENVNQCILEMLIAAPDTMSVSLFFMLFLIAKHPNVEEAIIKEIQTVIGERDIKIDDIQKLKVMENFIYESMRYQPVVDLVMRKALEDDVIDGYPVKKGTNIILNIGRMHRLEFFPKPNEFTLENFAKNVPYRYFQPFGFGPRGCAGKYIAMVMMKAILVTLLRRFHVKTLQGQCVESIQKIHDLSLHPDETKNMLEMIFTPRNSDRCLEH
# Procedure, shortened: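 T47D cells in DMEM with 10% FBS, 10 µg/ml insulin and 1% penicillin-streptomycin. Plated at 1.2–1.8 × 10,000 cells/well. Treated 24 h with serial dilutions, then cellular aromatase activity measured and IC50 determined.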
# T47D [2] = assay: Cell cycle arrest in human T47D cells by flow cytometry; assay type: functional, cell-based
# Procedure, shortened: (§2)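 Cell cycle distribution by flow cytometry in T47D cells, treated cells versus untreated control, at 8.1 µM; percentage of cells in G1, S and G2/M phases recorded.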
# T47D [3] = assay: Cell cycle arrest in human T47D cells assessed as accumulation at S phase at 8.1 uM by flow cytometry (reference value: 17.14%); assay type: functional; procedure, shortened: as §2
# T47D [4] = assay: Induction of apoptosis in human T47D cells assessed as increase in caspase-8 level by ELISA relative to control; assay type: functional
# Procedure, shortened: (§3)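 Caspase-8 and caspase-9 in T47D cells quantified with separate human ELISA kits, reported as ng/mL against untreated control cells.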
# T47D [5] = assay: Induction of apoptosis in human T47D cells assessed as increase in caspase-9 level by ELISA relative to control; assay type: functional; procedure, shortened: as §3
# T47D [6] = assay: Induction of apoptosis in human T47D cells assessed as increase in BAX expression level at IC50 by qRT-PCR analysis relative to control; assay type: functional
# T47D [7] = assay: Induction of apoptosis in human T47D cells assessed as decrease in Bcl-XL expression level at IC50 by qRT-PCR analysis relative to control; assay type: functional, cell-based
# [8] = Cytotoxicity against human 184A1 cells after 48 hrs by SRB assay; assay type: cell-based; conditions: 184A1, 48 h; procedure, shortened: as §1
# T47D [9] = assay: Cell cycle arrest in human T47D cells assessed as accumulation at G2/M phase at 8.1 uM by flow cytometry (reference value: 15.81%); assay type: functional; procedure, shortened: as §2
# T47D [10] = assay: Cell cycle arrest in human T47D cells assessed as accumulation at G1 phase at 8.1 uM by flow cytometry (reference value: 64.92%); assay type: functional; procedure, shortened: as §2
# T47D [11] = assay: Induction of apoptosis in human T47D cells (reference value: 2.13%); assay type: functional
# T47D [12] = assay: Induction of apoptosis in human T47D cells assessed as increase in Bax/Bcl2 ratio at IC50 by qRT-PCR analysis relative to control; assay type: functional
Structure (SMILES),IC50 (T47D [1]) [µM],inhibition (INH) (Aromatase) [%],further results
Cc1cc(NS(=O)(=O)c2ccc(N/C=C\C(=O)c3ccc4c(c3)Nc3ccccc3S4)cc2)nc(C)n1,56.5,35.88,
COc1ncnc(NS(=O)(=O)c2ccc(N/C=C\C(=O)c3ccc4c(c3)Nc3ccccc3S4)cc2)c1OC,82.2,,
Cc1cc(C)nc(NS(=O)(=O)c2ccc(N/C=C\C(=O)c3ccc4c(c3)Nc3ccccc3S4)cc2)n1,50.7,43.62,
O=C(/C=C\Nc1ccc(S(=O)(=O)Nc2ncccn2)cc1)c1ccc2c(c1)Nc1ccccc1S2,61.3,30.82,
O=C(/C=C\Nc1ccc(S(=O)(=O)Nc2ccnn2-c2ccccc2)cc1)c1ccc2c(c1)Nc1ccccc1S2,68.1,,
COc1cnc(NS(=O)(=O)c2ccc(N/C=C\C(=O)c3ccc4c(c3)Nc3ccccc3S4)cc2)nc1,83.2,,
CC(=O)NS(=O)(=O)c1ccc(N/C=C\C(=O)c2ccc3c(c2)Nc2ccccc2S3)cc1,71.8,40.52,
O=C(/C=C\Nc1ccc(S(=O)(=O)Nc2ccc3cn[nH]c3c2)cc1)c1ccc2c(c1)Nc1ccccc1S2,91.1,,
COc1cccc2c1C(=O)c1c(O)c3c(c(O)c1C2=O)C[C@@](O)(C(=O)CO)C[C@@H]3O[C@H]1C[C@H](N)[C@H](O)[C@H](C)O1 [DOXORUBICIN],9.8,,
Cc1noc(NS(=O)(=O)c2ccc(N/C=C\C(=O)c3ccc4c(c3)Nc3ccccc3S4)cc2)c1C,79.5,,
NS(=O)(=O)c1ccc(N/C=C\C(=O)c2ccc3c(c2)Nc2ccccc2S3)cc1,67.6,28.9,
N=C(N)NS(=O)(=O)c1ccc(N/C=C\C(=O)c2ccc3c(c2)Nc2ccccc2S3)cc1,23.7,72.22,IC50 (Aromatase): 9.67 µM
O=C(/C=C\Nc1ccc(S(=O)(=O)Nc2nccs2)cc1)c1ccc2c(c1)Nc1ccccc1S2,8.1,68.32,Activity (T47D [2]): Dose-dependent effect; Activity (T47D [3]): 13.1%; IC50 (Aromatase): 5.67 µM; fold change (FC) (T47D [4]): 34; fold change (FC) (T47D [5]): 8.9; fold change (FC) (T47D [6]): 55000; Activity (T47D [7]): Below limit of detection; IC50 [8]: 391 µM; Activity (T47D [9]): 56.3%; Activity (T47D [10]): 7.4%; Activity (T47D [11]): 23.2%; Ratio (T47D [12]): 1e+08

# Continued by falling IC50 (T47D [1]), values first:
IC50 (T47D [1]) [µM],inhibition (INH) (Aromatase) [%],Structure (SMILES),further results
136,,CN(C)/C=C\C(=O)c1ccc2c(c1)Nc1ccccc1S2,
78.4,,Cc1cc(NS(=O)(=O)c2ccc(N/C=C\C(=O)c3ccc4c(c3)Nc3ccccc3S4)cc2)on1,
73.6,,Cc1ccnc(NS(=O)(=O)c2ccc(N/C=C\C(=O)c3ccc4c(c3)Nc3ccccc3S4)cc2)n1,
71.4,,Cc1nnc(NS(=O)(=O)c2ccc(N/C=C\C(=O)c3ccc4c(c3)Nc3ccccc3S4)cc2)s1,
58.1,44.94,COc1cc(NS(=O)(=O)c2ccc(N/C=C\C(=O)c3ccc4c(c3)Nc3ccccc3S4)cc2)nc(OC)n1,
54.9,31.92,Nc1ccc(S(=O)(=O)c2ccc(N/C=C\C(=O)c3ccc4c(c3)Nc3ccccc3S4)cc2)cc1,
46.4,,O=C(/C=C\Nc1ccc(S(=O)(=O)c2ccc(N/C=C\C(=O)c3ccc4c(c3)Nc3ccccc3S4)cc2)cc1)c1ccc2c(c1)Nc1ccccc1S2,
21.4,65.1,O=C(/C=C\Nc1ccc(S(=O)(=O)Nc2cnc3ccccc3n2)cc1)c1ccc2c(c1)Nc1ccccc1S2,IC50 (Aromatase): 8.9 µM
8.8,68.86,O=C(/C=C\Nc1ccc(S(=O)(=O)Nc2ccccn2)cc1)c1ccc2c(c1)Nc1ccccc1S2,IC50 (Aromatase): 6.7 µM
